We go through 40 compounds from publication PMC2217204 (The Journal of General Physiology, 2000).

Data set [1] has as its target T1, KACh channel (Rattus norvegicus, UniProt P48548+P63251).
T1 sequence (P63251 1-501): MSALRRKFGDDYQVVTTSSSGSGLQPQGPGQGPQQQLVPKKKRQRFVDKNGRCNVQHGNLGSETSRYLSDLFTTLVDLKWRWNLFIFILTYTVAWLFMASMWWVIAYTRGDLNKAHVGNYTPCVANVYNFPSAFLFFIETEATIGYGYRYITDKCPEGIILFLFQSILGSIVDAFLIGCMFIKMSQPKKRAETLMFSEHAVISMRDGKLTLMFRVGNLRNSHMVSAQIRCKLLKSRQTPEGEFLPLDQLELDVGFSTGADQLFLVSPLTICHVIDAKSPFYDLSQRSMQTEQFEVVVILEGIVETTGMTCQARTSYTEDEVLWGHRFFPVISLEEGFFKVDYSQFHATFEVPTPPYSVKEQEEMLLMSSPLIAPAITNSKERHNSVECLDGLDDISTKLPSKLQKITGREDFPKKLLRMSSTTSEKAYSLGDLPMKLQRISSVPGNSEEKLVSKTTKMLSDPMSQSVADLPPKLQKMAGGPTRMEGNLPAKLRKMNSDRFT
T1 sequence (P48548 1-419): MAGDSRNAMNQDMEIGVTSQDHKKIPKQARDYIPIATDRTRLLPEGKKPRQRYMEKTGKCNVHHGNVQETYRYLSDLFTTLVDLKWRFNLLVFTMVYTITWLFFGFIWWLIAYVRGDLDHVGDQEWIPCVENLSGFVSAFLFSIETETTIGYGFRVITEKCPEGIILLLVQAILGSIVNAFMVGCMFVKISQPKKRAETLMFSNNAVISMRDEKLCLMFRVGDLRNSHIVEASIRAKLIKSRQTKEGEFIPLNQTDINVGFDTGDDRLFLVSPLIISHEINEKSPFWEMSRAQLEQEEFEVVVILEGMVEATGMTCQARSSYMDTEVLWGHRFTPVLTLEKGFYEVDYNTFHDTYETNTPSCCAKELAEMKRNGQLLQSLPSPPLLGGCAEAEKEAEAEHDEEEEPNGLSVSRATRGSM
The format is cell-based. As to conditions: for IC50 / K 1/2 (effect on ATP-dependent gating of KACh channel): atrial inside-out patches, 100 μM GTP and 4 mM ATP, lipid 0.1, 1, 3, 10 and 30 μM, n = 3 each; for reversal of inhibition of ATP-dependent gating: fatty acid–free albumin 50 μg/ml.

The target in data set [2] is T1, KACh channel. In kind it is cell-based. As to conditions: for τo1: 100 μM phospholipid, inside-out, n = 3.
The target of data set [3] is T1, KACh channel. As to conditions: cited from earlier work; for effect on KACh channel activity: physiological concentrations, ref Hong et al. 1996.
Data set [4] concerns the target KATP channel (Rattus norvegicus, UniProt P70673). As to the kind of experiment: KATP channel, inside-out patches from adult rat ventricular cells. The format is cell-based. The conditions noted are these: PIP2 applied soon after patch excision. Summed up: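 KATP channels that appeared on forming inside-out patches were tested with 5 μM arachidonic acid on the cytoplasmic side. In some patches channels were first allowed to run down, then briefly exposed to 3 mM ATP to reactivate them before fatty acid was applied. Recordings were at 24–26°C; 2 μM was also tested (n = 3).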

[5] abbreviates: read-out: K 1/2 (effect on ATP-dependent gating of KACh channel).
The mark [6] stands for this setting: K 1/2 (effect on ATP-dependent gating of KACh channel).

Several values for one entry are separate records, joined by “and”; a condition that tells them apart may be missing. Equal values may be shown once. Read-outs that look alike come from different tables or passages of the source.

Sequence of KATP channel (P70673 whole entry): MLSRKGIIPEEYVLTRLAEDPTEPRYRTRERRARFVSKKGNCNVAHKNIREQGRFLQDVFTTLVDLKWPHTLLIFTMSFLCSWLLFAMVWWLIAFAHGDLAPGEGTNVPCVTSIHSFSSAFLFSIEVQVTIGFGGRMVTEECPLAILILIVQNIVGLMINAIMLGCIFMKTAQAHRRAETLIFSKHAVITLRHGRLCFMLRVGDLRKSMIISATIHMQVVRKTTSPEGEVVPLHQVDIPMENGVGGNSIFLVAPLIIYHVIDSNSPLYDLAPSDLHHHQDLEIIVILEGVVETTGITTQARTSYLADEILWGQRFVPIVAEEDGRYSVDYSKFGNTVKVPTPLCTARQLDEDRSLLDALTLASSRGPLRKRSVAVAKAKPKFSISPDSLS
Sequence of KATP channel (Q63563 whole entry partner): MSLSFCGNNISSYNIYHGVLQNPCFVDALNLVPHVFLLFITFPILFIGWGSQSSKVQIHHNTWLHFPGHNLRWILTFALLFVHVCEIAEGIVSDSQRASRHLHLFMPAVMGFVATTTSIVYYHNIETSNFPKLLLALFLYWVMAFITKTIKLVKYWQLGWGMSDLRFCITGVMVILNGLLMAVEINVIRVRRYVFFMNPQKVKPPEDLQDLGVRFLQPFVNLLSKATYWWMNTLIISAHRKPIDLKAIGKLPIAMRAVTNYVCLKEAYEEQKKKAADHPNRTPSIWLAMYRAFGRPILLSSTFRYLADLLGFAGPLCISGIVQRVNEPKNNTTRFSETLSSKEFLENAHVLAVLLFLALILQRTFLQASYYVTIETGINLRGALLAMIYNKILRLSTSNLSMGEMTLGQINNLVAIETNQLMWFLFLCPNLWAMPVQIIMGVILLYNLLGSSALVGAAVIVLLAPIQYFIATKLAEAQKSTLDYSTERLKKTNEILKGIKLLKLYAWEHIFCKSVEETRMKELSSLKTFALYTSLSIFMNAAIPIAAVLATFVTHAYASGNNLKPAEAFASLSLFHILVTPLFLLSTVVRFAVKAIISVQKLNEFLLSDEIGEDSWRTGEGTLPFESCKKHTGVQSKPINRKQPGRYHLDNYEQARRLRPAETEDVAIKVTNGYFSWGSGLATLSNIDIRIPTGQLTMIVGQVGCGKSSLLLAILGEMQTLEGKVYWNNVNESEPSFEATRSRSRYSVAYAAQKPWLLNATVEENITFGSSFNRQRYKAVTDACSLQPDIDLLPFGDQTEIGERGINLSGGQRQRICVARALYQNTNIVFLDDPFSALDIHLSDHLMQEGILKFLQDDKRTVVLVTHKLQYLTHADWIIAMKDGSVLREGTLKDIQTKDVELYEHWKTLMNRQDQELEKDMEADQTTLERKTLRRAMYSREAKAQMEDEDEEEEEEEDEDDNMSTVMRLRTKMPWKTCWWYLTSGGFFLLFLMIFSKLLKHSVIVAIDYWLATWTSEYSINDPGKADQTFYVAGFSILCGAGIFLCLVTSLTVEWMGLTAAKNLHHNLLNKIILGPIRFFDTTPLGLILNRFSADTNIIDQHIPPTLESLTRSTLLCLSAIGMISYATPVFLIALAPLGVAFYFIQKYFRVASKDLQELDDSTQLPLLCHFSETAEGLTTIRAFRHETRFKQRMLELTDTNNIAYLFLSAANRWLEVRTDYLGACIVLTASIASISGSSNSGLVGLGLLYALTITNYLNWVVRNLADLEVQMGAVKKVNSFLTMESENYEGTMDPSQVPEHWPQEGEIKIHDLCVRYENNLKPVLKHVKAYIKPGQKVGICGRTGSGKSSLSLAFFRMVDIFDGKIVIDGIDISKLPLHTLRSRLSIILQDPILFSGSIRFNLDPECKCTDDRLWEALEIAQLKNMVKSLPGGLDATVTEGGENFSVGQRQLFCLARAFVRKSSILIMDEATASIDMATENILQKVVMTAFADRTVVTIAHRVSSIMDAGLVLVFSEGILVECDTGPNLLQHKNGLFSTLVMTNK

With `CC/C=C\C/C=C\C/C=C\CCCCCCCC(=O)O` [α-linolenic acid [18:3 (n-3)], α-linolenic acid], the IC50 in data set [1] (setting [5]) stood at 6.2 ± 0.8 µM.

For the compound `CCCCCCCC/C=C\CCCCCCCC(=O)O` [Oleic acid [18:1 (n-9)], Oleic acid], the “effect on PIP2-dependent gating of KACh channel” value in data set [2] (2 μM fatty acid applied with 30 μM PIP2) was “inhibited”. Further, in data set [1] (5 μM in the pipette solution (extracellular), after 5 min, n = 4 each), the “inhibition of ATP-dependent gating, extracellular application” value is given as “did not inhibit”. In addition, the “Hill coefficient of inhibition” value in data set [1] (ATP-modified KACh channels, inside-out) was ~2. Moreover, the IC50 in data set [1] (setting [6]) was determined as 1.5 ± 0.2 µM. Also, in data set [1] (read-out: partial inhibition of ATP-dependent gating, extracellular application), the inhibition at 50 µM is 65 ± 6%. The “inhibitory potency after incubation” value in data set [1] (room temperature or 37°C for 30 min) was “reduced their inhibitory potency significantly”. Turning to `CCCCC/C=C\C\C=C/C=C/C=C/[C@@H](SC[C@H](NC(=O)CC[C@H](N)C(=O)O)C(=O)NCC(=O)O)[C@@H](O)CCCC(=O)O` [Leukotriene C4], the “K 1/2 (effect on ATP-dependent gating of KACh channel)” value in data set [1] is given as “No effect”.

On to `O=P(O)(O)OCC(O)CO` (stereo not shown) [Glycerophosphate], for which, in data set [1], the “K 1/2 (effect on ATP-dependent gating of KACh channel)” value is recorded as “No effect”.

Consider phosphatidylethanolamine, for which, in data set [2], the τo1 turned out to be 2.8 ± 0.5 ms.

Turning to `CCCCCCCCCCCCCCCC(=O)O` [Palmitic acid (16:0), Palmitic acid], the “K 1/2 (effect on ATP-dependent gating of KACh channel)” value in data set [1] is on record as “No effect”.

For the compound `CCCCC/C=C/C/C=C/CCCCCCCC(=O)O` [Linoelaidic acid [t,t-18:2 (n-6)], Linoelaidic acid], in data set [1] (setting [5]), the IC50 amounted to 3.2 ± 0.6 µM. With `CCCCC/C=C\C/C=C\C/C=C\C/C=C\CCCC(=O)O[C@@H](CO)COC(=O)CCCCCCCCCCCCCCCCC` [1-stearoyl-2-arachidonoyl-sn-glycerol], the “K 1/2 (effect on ATP-dependent gating of KACh channel)” value in data set [1] was “No effect”. Regarding `CCCCCCCC/C=C\CCCCCCCC(=O)OC(CO)CO` [2-monooleoylglycerol], in data set [1] (setting [6]), the IC50 worked out at 48 ± 8 µM. For the compound `CCCCC/C=C\C/C=C\C/C=C\C/C=C\CCCCO` [Arachidonyl alcohol], the IC50 in data set [1] (setting [5]) was 44 ± 7 µM. For the compound `CCCCC/C=C\C/C=C\C/C=C\C/C=C\CCCC(=O)OC` [Arachidonic acid methyl ester], the IC50 in data set [1] (setting [5]) came out at 12 ± 3 µM.

As to `CCCCC/C=C\C/C=C\CCCCCCCC(=O)O[C@@H](CO)COC(=O)CCCCCCCCCCCCCCCCC` [1-stearoyl-2-linoleoyl-sn-glycerol], the “K 1/2 (effect on ATP-dependent gating of KACh channel)” value in data set [1] is “No effect”. Regarding `NCCCCNCCCN` [Spermidine], the “K 1/2 (effect on ATP-dependent gating of KACh channel)” value in data set [1] is “No effect”. Take `O=P(O)(O)O[C@@H]1[C@H](O)[C@H](O)[C@@H](OP(=O)(O)O)[C@H](OP(=O)(O)O)[C@H]1O` [inositol trisphosphate]: the “effect on KACh channel activity” value in data set [3] is listed as “no significant effect”.

Compound `CC/C=C\C/C=C\C/C=C\C/C=C\C/C=C\C/C=C\CCC(=O)O` [Docosahexaenoic acid [22:6 (n-3)], Docosahexaenoic acid] displayed an IC50 in data set [1] (setting [6]) of 1.4 ± 0.2 µM. In data set [1] (setting [6]), `CC/C=C\C/C=C\C/C=C\C/C=C\C/C=C\CCCC(=O)O` [Eicosapentaenoic acid [20:5 (n-3)], Eicosapentaenoic acid] registered an IC50 of 5.6 ± 2.2 µM.

Turning to `CCCCC/C=C\C/C=C\CCCCCCCC(=O)OCC(O)CO` (stereo not shown) [1-monolinoleoylglycerol], the IC50 in data set [1] (setting [6]) amounted to 8.4 ± 2.2 µM. Turning to `NCCCNCCCCNCCCN` [Spermine], the “K 1/2 (effect on ATP-dependent gating of KACh channel)” value in data set [1] is “No effect”.

As to `CCCCCCCC/C=C\CCCCCCCCCCCCCC(=O)O` [Nervonic acid [24:1 (n-9)], Nervonic acid], the IC50 in data set [1] (setting [5]) is 12.5 ± 2.1 µM. In the case of `CCCCC[C@H](O)/C=C/[C@H]1[C@H](O)CC(=O)[C@@H]1CCCCCCC(=O)O` [Prostaglandin E1], in data set [1], the “K 1/2 (effect on ATP-dependent gating of KACh channel)” value is reported as “No effect”. On to `CCCCCCCC/C=C/CCCCCCCC(=O)O` [Elaidic acid [t-18:1 (n-9)], Elaidic acid], for which, in data set [1] (setting [6]), the IC50 was 21.6 ± 4.8 µM. `CCCCCCCCCCCCCCCCCC(=O)O` [Stearic acid (18:0), Stearic acid]: the “K 1/2 (effect on ATP-dependent gating of KACh channel)” value in data set [1] is on record as “No effect”.

As for `CCCCCCCCCCCCC/C=C/[C@@H](O)[C@@H](N)CO` [Sphingosine (D-form), Sphingosine], the “K 1/2 (effect on ATP-dependent gating of KACh channel)” value in data set [1] is listed as “No effect”. On to Phosphatidylserine, for which, in data set [1], the “K 1/2 (effect on ATP-dependent gating of KACh channel)” value is recorded as “No effect”.

For `CCCCCCCC/C=C\CCCCCCCC(=O)OCC(CO)OC(=O)CCCCCCC/C=C\CCCCCCCC` (stereo not shown) [1,2-dioleoylglycerol], the IC50 in data set [1] (setting [6]) was determined as 21 ± 3 µM. In the case of phosphatidylcholine, the τo1 in data set [2] was determined as 2.5 ± 0.6 ms.

“phosphatidylinositol-4,5-bisphosphate [PIP2]”: the “open time constant of second open state” value in data set [2] (30 μM PIP2 after GTPγS (100 μM) activation) is 2.6 ± 0.3 ms and 2.6 ms. Besides, in data set [2] (30 μM PIP2 after GTPγS activation), the “increase in channel activity” value is reported as “approximately twofold increase”. Further, the “effect on rundown of KATP channels” value in data set [4] was “prevented rundown”. `CCCCCCCCCCCCCC(=O)O[C@@H]1[C@@H](C)[C@@]2(O)[C@@H](C=C(CO)C[C@]3(O)C(=O)C(C)=C[C@@H]23)[C@@H]2C(C)(C)[C@]12OC(C)=O` [Phorbol myristate acetate]: the “K 1/2 (effect on ATP-dependent gating of KACh channel)” value in data set [1] is recorded as “No effect”. For the compound `Nc1nc2c(ncn2[C@@H]2O[C@@H]3COP(=O)(O)O[C@H]3[C@H]2O)c(=O)[nH]1` [cGMP], the “effect on KACh channel activity” value in data set [3] is recorded as “no significant effect”.

In the case of `OCC(O)CO` [Glycerol], the “K 1/2 (effect on ATP-dependent gating of KACh channel)” value in data set [1] is listed as “No effect”. The compound `CCCCCCCC(=O)OCC(CO)OC(=O)CCCCCCC` (stereo not shown) [1,2-dioctanoylglycerol] displayed an IC50 in data set [1] (setting [6]) of 2.8 ± 0.4 µM. On to `CCCCCCCC/C=C\CCCCCCCC(=O)OCC(O)CO` (stereo not shown) [1-monooleoylglycerol], for which the IC50 in data set [1] (setting [6]) was determined as 42 ± 6 µM. On the same count and under the same terms, the same measure for `CCCCCC/C=C\CCCCCCCC(=O)O` [Palmitoleic acid [16:1 (n-7)], Palmitoleic acid]: 10.5 ± 2.4 µM. For `CCCCCCCCCCCCCC=CC(O)C(CO)NC(C)=O` (stereo not shown) [Ceramide (C-2)], the “K 1/2 (effect on ATP-dependent gating of KACh channel)” value in data set [1] is given as “No effect”. On the same count and under the same terms, to `CCCCCCCC(=O)O` [Caprylic acid (8:0), Caprylic acid] belongs “No effect”.

Compound `CCCCCC/C=C\CCCCCCCC(=O)OCC(O)CO` (stereo not shown) [1-monopalmitoleoylglycerol] had an IC50 in data set [1] (setting [6]) of 52 ± 7 µM. For the compound “albumin: fatty acid–free bovine serum albumin”, the “reversal of inhibition of ATP-dependent gating” value is “almost complete reversal” in data set [1] and “completely remove” in data set [1] (listed as fatty acid-free albumin). On to Lysophosphatidylethanolamine, for which the “K 1/2 (effect on ATP-dependent gating of KACh channel)” value in data set [1] is “No effect”. For the compound `[Ca+2]` [Ca^2+], the “effect on open time constant of the KACh channel” value in data set [3] (at concentrations above 30 μM, ref Kim 1991) is recorded as “decreased”. In addition, the “effect on KACh channel activity” value in data set [3] is given as “no significant effect”. For the compound `CCCCCCCC/C=C\CCCCCCCC(=O)OCC(CO)OC(C)=O` (stereo not shown) [1-oleoyl-2-acetylglycerol], the IC50 in data set [1] (setting [6]) worked out at 22 ± 3 µM.

For orientation: inhibition means the relative decrease from the control value, in per cent.
